Experimental data published in ChEMBL document CHEMBL1909525, “Synthesis and anticonvulsant activity of novel 2,6-diketopiperazine derivatives. Part 1: perhydropyrrole[1,2-a]pyrazines” (Eur J Med Chem, 2011).
Active and inactive are the calls of the source. No cut-off for these calls is given here.

Legend:
[1] = system: Mus musculus; test: Anticonvulsant activity in ip dosed albino Carworth Farms No.1 mouse assessed as protection against maximal electroshock-induced seizure after 0.25 hrs; format: functional; details: albino Carworth Farms No.1, ip
Procedure, shortened: (§1)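 Mouse quantification at the time of peak effect, compound given i.p. in 0.5% methylcellulose. Groups of at least eight mice received varied doses until at least two points fell between 100 and 0% response. ED50 (MES, scMET) and TD50 (rotorod) with 95% CI by probit analysis (Finney). PI = TD50/ED50 MES.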

[2] = system: Mus musculus; test: Anticonvulsant activity in ip dosed albino Carworth Farms No.1 mouse assessed as protection against subcutaneous metrazol-induced seizure after 0.25 hrs; format: functional; details: albino Carworth Farms No.1, 0.25 h; procedure, shortened: as §1
[3] = species on record: Mus musculus; test: Protective index, ratio of TD50 for albino Carworth Farms No.1 mouse to ED50 for albino Carworth Farms No.1 mouse by maximal electroshock-induced seizure test; format: functional
Procedure, shortened: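 Mouse quantification at the time of peak effect, compound given i.p. in 0.5% methylcellulose. Groups of at least eight mice received varied doses until at least two points fell between 100 and 0% response. PI = TD50/ED50 MES.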

[4] = system: Mus musculus; test: Anticonvulsant activity in ip dosed albino Carworth Farms No.1 mouse assessed as time needs to show peak effect for protection against maximal electroshock-induced seizure; format: functional
[5] = system: Rattus norvegicus; test: Anticonvulsant activity in po dosed albino Sprague-Dawley rat assessed as protection against maximal electroshock-induced seizure after 0.25 hrs; format: functional
Procedure, shortened: (§2)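 Rats dosed orally, compound in 0.5% methylcellulose. MES at 150 mA, 60 Hz, 0.2 s; scMET with pentylenetetrazole 70 mg/kg s.c. plus 30 min observation; rotorod for toxicity.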

[6] = system: Rattus norvegicus; test: Anticonvulsant activity in po dosed albino Sprague-Dawley rat assessed as protection against subcutaneous metrazol-induced seizure after 0.25 hrs; format: functional; procedure, shortened: as §2
[7] = Neurotoxicity in po dosed albino Sprague-Dawley rat assessed as motor impairment after 0.25 hrs by rotarod test; format: toxicity, organism-based; details: in vivo; procedure, shortened: as §2
[8] = species on record: Rattus norvegicus; test: Protective index, ratio of TD50 for albino Sprague-Dawley rat to ED50 for albino Sprague-Dawley rat by maximal electroshock-induced seizure test; format: functional
[9] = system: Rattus norvegicus; test: Anticonvulsant activity in po dosed albino Sprague-Dawley rat assessed as time needs to show peak effect for protection against maximal electroshock-induced seizure after 0.25 hrs; format: functional; procedure, shortened: as §2
[10] = system: Mus musculus; test: Neurotoxicity in albino Carworth Farms No.1 mouse assessed as motor impairment at 30 mg/kg, ip after 0.5 hrs by rotarod test; format: toxicity, organism-based; design: dose 30 mg/kg, route intraperitoneal; details: in vivo
Procedure, shortened: (§3)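 Rotorod neurotoxicity in mice at 6 r.p.m. Compound given i.p. (30, 100, 300 mg/kg) in 0.5% methylcellulose; tested at 30 min and 4 h. Impairment is inability to keep equilibrium on the rod for a given time; scored as impaired/tested.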

[11] = system: Mus musculus; test: Neurotoxicity in albino Carworth Farms No.1 mouse assessed as motor impairment at 100 mg/kg, ip after 0.5 hrs by rotarod test; format: toxicity, organism-based; design: dose 100 mg/kg, route intraperitoneal; details: in vivo; procedure, shortened: as §3
[12] = system: Mus musculus; test: Neurotoxicity in albino Carworth Farms No.1 mouse assessed as motor impairment at 300 mg/kg, ip after 0.5 hrs by rotarod test; format: toxicity, organism-based; design: dose 300 mg/kg, route intraperitoneal; details: in vivo; procedure, shortened: as §3
[13] = system: Mus musculus; test: Anticonvulsant activity in albino Carworth Farms No.1 mouse assessed as protection against subcutaneous metrazol-induced seizure at 30 mg/kg, ip after 0.5 hrs; format: functional, organism-based; design: dose 30 mg/kg
Procedure, shortened: (§4)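 Mouse scMET test. Compound given i.p. (30, 100 or 300 mg/kg) in 0.5% methylcellulose. Pentylenetetrazole 85 mg/kg (CD97) given s.c. at 0.5 or 4 h, then mice observed for 30 min. Protection is absence of clonic spasms; scored as protected/tested.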

[14] = system: Mus musculus; test: Anticonvulsant activity in albino Carworth Farms No.1 mouse assessed as protection against subcutaneous metrazol-induced seizure at 30 mg/kg, ip after 4 hrs; format: functional, organism-based; design: dose 30 mg/kg; procedure, shortened: as §4
[15] = system: Mus musculus; test: Anticonvulsant activity in albino Carworth Farms No.1 mouse assessed as protection against subcutaneous metrazol-induced seizure at 100 mg/kg, ip after 0.5 hrs; format: functional, organism-based; design: dose 100 mg/kg; procedure, shortened: as §4
[16] = system: Mus musculus; test: Anticonvulsant activity in albino Carworth Farms No.1 mouse assessed as protection against subcutaneous metrazol-induced seizure at 100 mg/kg, ip after 4 hrs; format: functional, organism-based; design: dose 100 mg/kg; procedure, shortened: as §4
[17] = system: Mus musculus; test: Anticonvulsant activity in albino Carworth Farms No.1 mouse assessed as protection against subcutaneous metrazol-induced seizure at 300 mg/kg, ip after 0.5 hrs; format: functional, organism-based; design: dose 300 mg/kg; procedure, shortened: as §4
[18] = system: Mus musculus; test: Anticonvulsant activity in albino Carworth Farms No.1 mouse assessed as protection against subcutaneous metrazol-induced seizure at 300 mg/kg, ip after 4 hrs; format: functional, organism-based; design: dose 300 mg/kg; procedure, shortened: as §4
[19] = system: Mus musculus; test: Anticonvulsant activity in albino Carworth Farms No.1 mouse assessed as protection against maximal electroshock-induced seizure at 30 mg/kg, ip after 0.5 hrs; format: functional, organism-based; design: dose 30 mg/kg
Procedure, shortened: (§5)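 Mouse MES test with compound given i.p. (30, 100 or 300 mg/kg) in 0.5% methylcellulose; tested at 0.5 and 4 h. Corneal stimulus of 50 mA at 60 Hz for 0.2 s, electrodes primed with 0.5% butacaine in 0.9% NaCl. Protection is abolition of hindlimb tonic extension; scored as protected/tested.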

[20] = system: Mus musculus; test: Anticonvulsant activity in albino Carworth Farms No.1 mouse assessed as protection against maximal electroshock-induced seizure at 30 mg/kg, ip after 4 hrs; format: functional, organism-based; design: dose 30 mg/kg; procedure, shortened: as §5
[21] = system: Mus musculus; test: Anticonvulsant activity in albino Carworth Farms No.1 mouse assessed as protection against maximal electroshock-induced seizure at 100 mg/kg, ip after 0.5 hrs; format: functional, organism-based; design: dose 100 mg/kg; procedure, shortened: as §5
[22] = system: Mus musculus; test: Anticonvulsant activity in albino Carworth Farms No.1 mouse assessed as protection against maximal electroshock-induced seizure at 100 mg/kg, ip after 4 hrs; format: functional, organism-based; design: dose 100 mg/kg; procedure, shortened: as §5
[23] = system: Mus musculus; test: Anticonvulsant activity in albino Carworth Farms No.1 mouse assessed as protection against maximal electroshock-induced seizure at 300 mg/kg, ip after 0.5 hrs; format: functional, organism-based; design: dose 300 mg/kg; procedure, shortened: as §5
[24] = system: Mus musculus; test: Anticonvulsant activity in albino Carworth Farms No.1 mouse assessed as protection against maximal electroshock-induced seizure at 300 mg/kg, ip after 4 hrs; format: functional, organism-based; design: dose 300 mg/kg; procedure, shortened: as §5
[25] = system: Mus musculus; test: Neurotoxicity in albino Carworth Farms No.1 mouse assessed as motor impairment at 30 mg/kg, ip after 4 hrs by rotarod test; format: toxicity, organism-based; design: dose 30 mg/kg, route intraperitoneal; details: in vivo; procedure, shortened: as §3
[26] = system: Mus musculus; test: Neurotoxicity in albino Carworth Farms No.1 mouse assessed as motor impairment at 300 mg/kg, ip after 4 hrs by rotarod test; format: toxicity, organism-based; design: dose 300 mg/kg, route intraperitoneal; details: in vivo; procedure, shortened: as §3
[27] = system: Mus musculus; test: Anticonvulsant activity in albino Carworth Farms No.1 mouse assessed as protection against electric-current for 3 secs-induced seizure at 100 mg/kg, ip after 0.5 hrs by 6Hz minimal clonic seizure test; format: functional
Procedure, shortened: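 6 Hz psychomotor seizure test in mice. Compound given i.p. as a suspension in 0.5% methylcellulose. Corneal stimulation at 32 mA, 0.2-ms monopolar rectangular pulses at 6 Hz for 3 s, from a constant-current device. Tests run 0.25–4 h after dosing. A mouse counted as protected if it resumed normal exploratory behaviour within 10 s; scored as protected/tested.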

[28] = system: Mus musculus; test: Anticonvulsant activity in ip dosed albino Carworth Farms No.1 mouse assessed as protection against electric-current for 3 secs-induced seizure after 0.25 hrs by 6Hz minimal clonic seizure test; format: functional; details: albino Carworth Farms No.1, ip
[29] = system: Mus musculus; test: Anticonvulsant activity in ip dosed albino Carworth Farms No.1 mouse assessed as time needs to show peak effect for electric-current for 3 secs-induced seizure after 0.25 hrs by 6Hz minimal clonic seizure test; format: functional

Row | Structure (SMILES) | ED50 [1] | ED50 [2] | Time [4] | ED50 [6] | TD50 at 0.25 h [7] | Time [9] | Activity [10] | Activity [11] | Activity [12] | Activity [13] | Activity [14] | Activity [15] | Activity [16] | Activity [17] | Activity [18] | Activity [19] | Activity [20] | Activity [21] | Activity [22] | Activity [23] | other results
1 | O=C1NC(=O)C(c2ccccc2)(c2ccccc2)N1 [PHENYTOIN] | 5.64 mg/kg | > 50 mg/kg | 1 h | > 500 mg/kg | > 1000 mg/kg | 4 h | – | – | – | – | – | – | – | – | – | – | – | – | – | – | Ratio TD50/ED50 [3]: 7.3; ED50 [5]: 28.1 mg/kg; Ratio TD50/ED50 [8]: >36.6
2 | Cl.O=C1[C@H](c2ccccc2)N2CCC[C@H]2C(=O)N1Cc1ccccc1 | – | – | – | – | – | – | Non-toxic | Non-toxic | Non-toxic | inactive | inactive | inactive | inactive | inactive | inactive | inactive | inactive | inactive | inactive | Active | Activity [24]: inactive; Activity [25]: Non-toxic; Activity [26]: Non-toxic
3 | COC(=O)[C@@H](c1ccccc1)N1CCC[C@H]1C(N)=O | – | – | – | – | – | – | – | – | Toxic | – | – | – | – | – | – | – | – | – | – | – | Activity [27]: Active
4 | COC[C@@H](NC(C)=O)C(=O)NCc1ccccc1 [LACOSAMIDE] | 4.46 mg/kg | > 25 mg/kg | 0.5 h | > 250 mg/kg | > 500 mg/kg | 0.5 h | – | – | – | – | – | – | – | – | – | – | – | – | – | – | ED50 [28]: 9.99 mg/kg; Time [29]: 0.5 h
5 | O=C1CN2CCC[C@H]2C(=O)N1 | – | – | – | – | – | – | Non-toxic | Non-toxic | Non-toxic | inactive | inactive | inactive | inactive | inactive | inactive | inactive | inactive | inactive | inactive | inactive | Activity [24]: inactive; Activity [25]: Non-toxic; Activity [26]: Non-toxic
6 | CCC1(c2ccccc2)C(=O)NC(=O)NC1=O [PHENOBARBITAL] | 21.8 mg/kg | 13.2 mg/kg | 1 h | 11.6 mg/kg | 61.1 mg/kg | 5 h | – | – | – | – | – | – | – | – | – | – | – | – | – | – | ED50 [28]: 14.8 mg/kg; Time [29]: 0.5 h
